A selection: hits, their analogues and other compounds. The true share with any hit is near 2.2%.
RanGTP-Impb inh: disruptors of Ran-importin-beta complex formation – biochemical, FRET, CFP-Ran, YFP-importin-beta, homogeneous, primary screen | cell-free CFP-Ran/YFP-importin-beta FRET ratio | inhibition, % (concentration not given with the values) | 300,000 tested, 1.1% active;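 active means more than half of the replicate wells show a fall in the fluorescence ratio signal beyond about 16%, limit read from the data, passing the limit was not always enough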;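 further: 0% = DMSO wells and 100% = Ran loaded with GDP instead of GTP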
TbHK1 inh: T. brucei hexokinase 1 inhibition | 220,000 tested, 0.11% active | inhibition, % at 10 µM | recombinant TbHK1, G6PDH-coupled NADH A340 | AID 1430;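 active means inhibition of 50% or more in the single-dose primary screen; inactive means inhibition below 50%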
Runt-CBFb FRET: blocks binding of human RUNX1 Runt domain to CBFb; Q01196+Q13951; Cerulean-Runt/Venus-CBFb FRET ratio 530/480, 1 h; inhibition, % at 20 µM; 220,000 tested, 0.46% active;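 active means inhibition over about 50% at 20 µM in the single-dose screen, limit read from the data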;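 further: 0% = DMSO wells and 100% = excess unlabeled CBFb competitor control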
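System: Cerulean-labeled Runt domain protein | Quantity: 100 nM of each labeled protein | Schedule: 1 h compound exposure, room temperature | Detection: Fluorescence energy transfer, 422 nm excitation, 530/480 nm emission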
14-3-3 Bad PPI: disrupts binding of bovine 14-3-3 zeta to phospho-Bad peptide; TR-FRET 14-3-3zeta/Dy647-pBad peptide displacement, 1 h; 220,000 tested, 0.71% active; inhibition, % at 21.7 µM; AID 781; P63103;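 active means inhibition above about 70%, limit read from the data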;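 further: 0% = full 14-3-3 plus peptide FRET controls and 100% = background without 14-3-3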
Runt-SMMHC FRET: Runt domain-CBFb-SMMHC interaction inhibition; Q01196+Q13951; Cerulean-Runt/Venus-CBFb-SMMHC FRET ratio 530/480, 1 h; 220,000 tested, 0.74% active; inhibition, % at 20 µM;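 active means mean inhibition across duplicate retests at 20 µM reaching about 50%, limit read from the data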;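 further: 0% = DMSO wells and 100% = wells with excess untagged CBFb-SMMHC; inhibitors lower the FRET ratio by blocking Runt binding to CBFb-SMMHC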
Hck-Nef inh: blocks Nef-activated human Hck kinase; P08631; Recombinant Hck-YEEI plus Nef, Z-Lyte FRET kinase assay; inhibition, % at 20 µM; 220,000 tested, 0.68% active;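 active means Hck-Nef kinase inhibition above about 50%, limit read from the data; inactive means inhibition below that limit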;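 further: 0% = DMSO with Hck plus Nef and 100% = Hck alone without Nef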
The depositor's hits bear a star; . = no result given; [ ] = another dose, or the depositor's remark.

SMILES	RanGTP-Impb inh	TbHK1 inh	Runt-CBFb FRET	14-3-3 Bad PPI	Runt-SMMHC FRET	Hck-Nef inh
CCN(CC)c1ccc(/C=C(\C#N)C(=O)NCc2ccco2)cc1	.	-5	19	1	60*	7
O=S(=O)(c1ccccc1)[C@@]1(c2ccccc2)C[C@@H]2ON=C(c3cccc(-c4ccccc4)c3)[C@@H]2C1	-1	.	.	.	.	.
Nc1c(C(=O)NC2CCCCC2)c2nc3ccccc3nc2n1/N=C/c1ccco1	.	.	17	.	52*	.
CCOc1ccc(CCNC(=O)COC(=O)c2cccnc2OCC)cc1OCC	20*	1	1	-16	0	5
O=C(CCCCCn1c(=S)[nH]c2ccc(Br)cc2c1=O)NCC1CCCO1 (stereo not given)	0	-1	0	4	1	10
COC(/C=C/Nc1ccc(Cl)cc1)=C(C#N)C#N	27*	6	0	12	4	18
O=C(Nc1cccc(Cl)c1)c1cc2c(=O)n3ccccc3nc2s1	91*	.	.	.	.	.
CCCCNC(=O)c1ccc(S(=O)(=O)c2ccc(Cl)cc2)c(NC(C)=O)c1	-1	-4	0	72*	0	-3
COc1ccc(N2CCN(C(c3ccccc3OC)c3nnnn3C3CCCC3)CC2)cc1 (stereo not given)	4	-5	1	23	0	-10
O=C1[C@@H]2Cc3c([nH]c4ccccc34)C(c3cccc([N+](=O)[O-])c3)N2C(=O)CN1C1CCN(Cc2ccccc2)CC1 (stereo not given in full)	3	.	.	.	.	.
CCC(OCC(O)CN1CCN(CCN2C(=O)c3cccc4cccc(c34)C2=O)CC1)c1ccccc1 (stereo not given)	30*	-26	-6	12	-4	0
COc1ccc(C(=O)NCCS(=O)(=O)N(C)Cc2ccccc2)cc1	2	.	.	.	.	.
COc1cccc(/C=C/C(=O)OCC(=O)Nc2ccc(Cl)c(S(=O)(=O)N(C)C)c2)c1	-1	1	2	-9	0	15
Cc1nn(C)cc1C1C2=C(CC(C)(C)CC2=O)OC2=C1C(=O)CC(C)(C)C2	-4	1	-1	6	3	2
COc1cccc(COCC(O)Cn2cnc3cc(C)c(C)cc32)c1 (stereo not given)	0	0	-2	8	1	7
COc1ccc(-c2cc3ccccc3oc2=O)cc1NC(=O)c1ccc([N+](=O)[O-])o1	-2	-11	0	80*[fluorescence artefact?]	-2	8
CC(Nc1ccc(N2CCOCC2)cc1)C(=O)N1c2ccccc2CC1C (stereo not given)	2	-15	44	84*	-1	-30
O=C(O)c1sc2cc(C(F)(F)F)cnc2c1-c1cccs1	3	-3	4	-1	3	-10
COC(=O)c1cc2c(ccc3ccccc32)oc1=O	84*	.	.	.	.	.
CC(NC(=O)CCNS(=O)(=O)c1cccc2nonc12)c1ccccc1 (stereo not given)	1	.	.	.	.	.
CCC(C)c1ccc(NC(=S)NCc2ccccc2OC)cc1 (stereo not given)	-4	16	-1	-20	1	16
Cc1ccc2sc3ccc(NC(=O)c4ccccc4Cl)cc3c(=O)c2c1	114*	-1	35	-22	101*	8
CC1CCCN(C(=O)c2cccc(S(=O)(=O)Nc3cc(C(F)(F)F)ccc3Cl)c2)C1 (stereo not given)	1	7	-6	90*	-10	0
c1coc(-c2nc3nc4ccccc4nc3n2CC2CCCO2)c1 (stereo not given)	11	-28	12	7	26	159*
N#C/C(=C\c1ccccc1)C(=O)NCc1ccc(F)cc1	1	.	.	.	.	.
Cc1sc(NC(=O)c2cc(-c3ccccc3)nc3ccccc23)c(C(N)=O)c1C	3	-7	-3	-17	-12	-1
O=C(Nc1nccs1)c1ccccc1N=Cc1ccccc1	7	-3	19	-8	58*	5
Cc1ccc(CNc2nc(C)nc3sc4c(c23)CCC4)cc1	25*	-3	-2	-16	0	1

Bioassay records deposited in PubChem by several laboratories.
